{
  "source": "ChEMBL document CHEMBL1133254",
  "about": "“One-pot synthesis and biological evaluation of aspergillamides and analogues” (Bioorg Med Chem Lett, 2000)",
  "key": {"[1]": {"test_system": "HCT-116", "assay": "Cytotoxicity against HCT 116 cell line", "type": "functional, cell-based", "details": "Homo sapiens"}, "[2]": {"test_system": "MCF7", "assay": "Compound was tested for cytotoxicity against MCF-7 cell line; Active", "type": "functional, cell-based", "details": "Homo sapiens"}, "[3]": {"test_system": "Candida albicans", "assay": "Compound ( at <100 uM) was tested for growth inhibition against Candida albicans", "type": "functional"}, "[4]": {"test_system": "Bacillus subtilis", "assay": "Compound ( at <100 uM) was tested for growth inhibition against Bacillus subtilis", "type": "functional"}, "[5]": {"test_system": "Staphylococcus aureus", "assay": "Compound ( at <100 uM) was tested for growth inhibition against Staphylococcus aureus", "type": "functional"}, "[6]": {"test_system": "MCF7", "assay": "Inhibitory concentration against MCF-7 cell line", "type": "functional, cell-based", "details": "Homo sapiens", "procedure,_shortened": "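MCF-7 cells maintained in RPMI-1640 with 5% FCS at 37 °C under 5% CO2. Test material came from dilution plates prepared from the one-pot Ugi synthesis plates. Each sample was screened at five concentrations, and an approximate IC50 was estimated from the results.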"}},
  "note": "Active and inactive are the calls of the source. The calls are words filed in the database; no cut-off is given here.",
  "data": [
    {"smiles": "CC(=O)NC(C(=O)N(C)C(C(=O)N/C=C\\c1c(CC=C(C)C)[nH]c2ccccc12)C(C)C)C(C)C", "note": "(stereo unspecified)", "values": [
      {"measurement": "IC50", "setting": "[1]", "value": 16, "unit": "µg/mL"}
    ]},
    {"smiles": "CC(=O)NCC(=O)N(CCc1c[nH]c2ccccc12)CC(=O)N/C=C\\c1c[nH]c2cc(OCc3ccccc3)ncc12", "values": [
      {"measurement": "Cytotoxicity", "setting": "[2]", "value": "Active"}
    ]},
    {"smiles": "CC(=O)NCC(=O)N(CCCCCO)C1(C(=O)N/C=C\\c2c[nH]c3ccccc23)CCN(Cc2ccccc2)CC1", "values": [
      {"measurement": "Inhibition", "setting": "[3]", "value": 100, "unit": "%"}
    ]},
    {"smiles": "CC(=O)NCC(=O)N1C(C(=O)N/C=C\\c2c[nH]c3ccccc23)CSC1(C)C", "note": "(stereo unspecified)", "values": [
      {"measurement": "Inhibition", "setting": "[3]", "value": 100, "unit": "%"}
    ]},
    {"smiles": "CC(=O)N[C@H](CC(C)C)C(=O)N1C(C(=O)N/C=C\\c2c[nH]c3cc(OCc4ccccc4)ncc23)CSC1(C)C", "note": "(stereo partly specified)", "values": [
      {"measurement": "Inhibition", "setting": "[4]", "value": 100, "unit": "%"},
      {"measurement": "Cytotoxicity", "setting": "[2]", "value": "Active"},
      {"measurement": "Inhibition", "setting": "[5]", "value": 100, "unit": "%"}
    ]},
    {"smiles": "CC(=O)N[C@H](CC(C)C)C(=O)N(CCCCCO)C1(C(=O)N/C=C\\c2c[nH]c3cc(OCc4ccccc4)ncc23)CCN(Cc2ccccc2)CC1", "values": [
      {"measurement": "Cytotoxicity", "setting": "[2]", "value": "Active"}
    ]},
    {"smiles": "CC(=O)N[C@H](CC(C)C)C(=O)N1C(C(=O)N/C=C\\c2c[nH]c3ccccc23)CSC1(C)C", "note": "(stereo partly specified)", "values": [
      {"measurement": "Inhibition", "setting": "[4]", "value": 100, "unit": "%"},
      {"measurement": "Inhibition", "setting": "[5]", "value": 100, "unit": "%"}
    ]},
    {"smiles": "CC(=O)N[C@H](CC(C)C)C(=O)N(CCc1c[nH]c2ccccc12)CC(=O)N/C=C\\c1c[nH]c2ccccc12", "values": [
      {"measurement": "IC50", "setting": "[6]", "value": 49.9, "unit": "µM"}
    ]},
    {"smiles": "CC(=O)NCC(=O)N(CCc1c[nH]c2ccccc12)CC(=O)N/C=C\\c1c[nH]c2ccccc12", "values": [
      {"measurement": "IC50", "setting": "[6]", "value": 4.1, "unit": "µM"}
    ]},
    {"smiles": "CCC(C)CC(C(=O)N/C=C\\c1c[nH]c2ccccc12)N(C)Cc1ccc(O)cc1", "note": "(stereo unspecified) [ARAGILAMIDE]", "values": [
      {"measurement": "IC50", "setting": "[1]", "value": 16, "unit": "µg/mL"}
    ]},
    {"smiles": "CC(=O)N1CCC[C@@H]1C(=O)N(CCc1c[nH]c2ccccc12)CC(=O)N/C=C\\c1c[nH]c2cc(OCc3ccccc3)ncc12", "values": [
      {"measurement": "Inhibition", "setting": "[4]", "value": 100, "unit": "%"},
      {"measurement": "Inhibition", "setting": "[5]", "value": 100, "unit": "%"}
    ]},
    {"smiles": "O=C(/C=C/c1c[nH]c2ccccc12)N/C=C/c1c[nH]c2ccccc12", "note": "[CHONDRIAMIDE A]", "values": [
      {"measurement": "IC50", "setting": "[1]", "value": 16, "unit": "µg/mL"}
    ]},
    {"smiles": "CC(=O)N[C@H](CC(C)C)C(=O)N(C)C(Cc1ccccc1)C(=O)N/C=C\\c1c[nH]c2cc(OCc3ccccc3)ncc12", "note": "(stereo partly specified)", "values": [
      {"measurement": "Inhibition", "setting": "[3]", "value": 100, "unit": "%"}
    ]},
    {"smiles": "CC(=O)NCC(=O)N(CCCCCO)C1(C(=O)N/C=C\\c2c[nH]c3cc(OCc4ccccc4)ncc23)CCN(Cc2ccccc2)CC1", "values": [
      {"measurement": "Cytotoxicity", "setting": "[2]", "value": "Active"}
    ]},
    {"smiles": "CC(=O)N[C@H](CC(C)C)C(=O)N(C)C(Cc1ccccc1)C(=O)N/C=C\\c1c[nH]c2ccccc12", "note": "(stereo partly specified)", "values": [
      {"measurement": "IC50", "setting": "[6]", "value": 0.3, "unit": "µM"}
    ]},
    {"smiles": "CC(=O)NCC(=O)N1C(C(=O)N/C=C\\c2c[nH]c3cc(OCc4ccccc4)ncc23)CSC1(C)C", "note": "(stereo unspecified)", "values": [
      {"measurement": "Cytotoxicity", "setting": "[2]", "value": "Active"}
    ]},
    {"smiles": "CC(=O)N1CCC[C@H]1C(=O)N(C1CCCCC1)C1(C(=O)N/C=C\\c2c[nH]c3ccccc23)CCCCC1", "values": [
      {"measurement": "IC50", "setting": "[6]", "value": 0.4, "unit": "µM"}
    ]},
    {"smiles": "CC(=O)NC(CC(C)C)C(=O)N(C)C(Cc1ccccc1)C(=O)N/C=C\\c1c[nH]c2ccccc12", "note": "(stereo unspecified)", "values": [
      {"measurement": "IC50", "setting": "[1]", "value": 16, "unit": "µg/mL"}
    ]},
    {"smiles": "CC(=O)N1CCCC1C(=O)N(C)C(Cc1ccccc1)C(=O)N/C=C\\c1c[nH]c2cc(OCc3ccccc3)ncc12", "note": "(stereo unspecified)", "values": [
      {"measurement": "IC50", "setting": "[6]", "value": 1.9, "unit": "µM"},
      {"measurement": "Cytotoxicity", "setting": "[2]", "value": "Active"}
    ]},
    {"smiles": "CC(=O)N[C@H](CC(C)C)C(=O)N(CCc1c[nH]c2ccccc12)CC(=O)N/C=C\\c1c[nH]c2cc(OCc3ccccc3)ncc12", "values": [
      {"measurement": "Inhibition", "setting": "[4]", "value": 100, "unit": "%"},
      {"measurement": "Inhibition", "setting": "[5]", "value": 100, "unit": "%"}
    ]}
  ]
}
